According to ChEMBL document CHEMBL1149705, “Synthesis and antimicrobial evaluation of new chalcones containing piperazine or 2,5-dichlorothiophene moiety” (2007):
≈ marks a conversion by molar mass, not a printed value.

What was measured:
Format in all cases: functional
Pichia kudriavzevii [1] = assay: Antifungal activity against Candida krusei GO3 at 250 ug/ml after 48 hrs by agar well diffusion technique; settings: read-out: IZ
Candida albicans [2] = assay: Antifungal activity against Candida albicans at 250 ug/ml after 48 hrs by agar well diffusion technique; settings: read-out: IZ
Klebsiella pneumoniae = assay: Antibacterial activity against Klebsiella pneumoniae at 250 ug/ml after 48 hrs by agar well diffusion technique; settings: read-out: IZ
In short: (§1)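 Cup-plate agar well diffusion on nutrient agar, set for 1–1.5 h. Cups of 10 mm were bored with a sterile cork borer, and test solution was added by sterile syringe. Plates were incubated at 37 °C for 48 h. The read-out was inhibition zone diameter in mm, graded 0–6 mild, 7–13 moderate and 14–26 efficacy. Ciprofloxacin was the standard; 10% DMSO served as solvent control.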

Proteus vulgaris = assay: Antibacterial activity against Proteus vulgaris at 250 ug/ml after 48 hrs by agar well diffusion technique; settings: read-out: IZ; in short: as §1
Escherichia coli = assay: Antibacterial activity against Escherichia coli ESS 2231 at 250 ug/ml after 48 hrs by agar well diffusion technique; settings: read-out: IZ; in short: as §1
Aspergillus fumigatus = assay: Antifungal activity against Aspergillus fumigatus at 250 ug/ml after 48 hrs by agar well diffusion technique; settings: read-out: IZ; in short: as §1
Candida albicans [3] = assay: Antifungal activity against Candida albicans after 48 hrs by agar well diffusion technique
Nakaseomyces glabratus [4] = assay: Antifungal activity against Candida glabrata HO3 at 250 ug/ml after 48 hrs by agar well diffusion technique; settings: read-out: IZ
Pichia kudriavzevii [5] = assay: Antifungal activity against Candida krusei GO3 after 48 hrs by agar well diffusion technique
Staphylococcus aureus = assay: Antibacterial activity against Staphylococcus aureus 209p at 250 ug/ml after 48 hrs by agar well diffusion technique; settings: read-out: IZ; in short: as §1
Nakaseomyces glabratus [6] = assay: Antifungal activity against Candida glabrata HO3 after 48 hrs by agar well diffusion technique

Row | SMILES | zone of inhibition at 250 µg/mL (Pichia kudriavzevii [1]) | zone of inhibition at 250 µg/mL (Candida albicans [2]) | zone of inhibition at 250 µg/mL (Klebsiella pneumoniae) | zone of inhibition at 250 µg/mL (Proteus vulgaris) | zone of inhibition at 250 µg/mL (Escherichia coli) | zone of inhibition at 250 µg/mL (Aspergillus fumigatus) | MIC50 (Candida albicans [3]) | zone of inhibition at 250 µg/mL (Nakaseomyces glabratus [4]) | MIC50 (Pichia kudriavzevii [5]) | zone of inhibition at 250 µg/mL (Staphylococcus aureus) | MIC50 (Nakaseomyces glabratus [6])
1 | Cc1cccc(/C=C/C(=O)c2cc(Cl)sc2Cl)c1 | 22 mm | 10 mm | 10 mm | 6 mm | 20 mm | 20 mm | 51.1 µg/mL (≈ 172 µM) | 14 mm | 42.3 µg/mL (≈ 142 µM) | 11 mm | 65 µg/mL (≈ 219 µM)
2 | O=C(/C=C/c1ccc(Cl)cc1)c1ccc(N2CCNCC2)cc1 | 20 mm | 18 mm | 14 mm | 16 mm | 22 mm | 12 mm | 55 µg/mL (≈ 168 µM) | 14 mm | 60 µg/mL (≈ 184 µM) | 18 mm | 60 µg/mL (≈ 184 µM)
3 | O=C(/C=C/c1cccc([N+](=O)[O-])c1)c1ccc(N2CCNCC2)cc1 | 18 mm | 16 mm | 14 mm | 18 mm | 26 mm | 20 mm | 6.75 µg/mL (≈ 20 µM) | 18 mm | 18.6 µg/mL (≈ 55 µM) | 24 mm | 16.8 µg/mL (≈ 49.8 µM)
4 | Cc1ccc(/C=C/C(=O)c2cc(Cl)sc2Cl)cc1 | 10 mm | 16 mm | 8 mm | 9 mm | 16 mm | 6 mm | 70 µg/mL (≈ 236 µM) | 12 mm | 70 µg/mL (≈ 236 µM) | 12 mm | 80 µg/mL (≈ 269 µM)
5 | COc1cc(/C=C/C(=O)c2cc(Cl)sc2Cl)cc(OC)c1OC | 22 mm | 6 mm | 6 mm | 12 mm | 14 mm | 14 mm | 78 µg/mL (≈ 209 µM) | 20 mm | 40.1 µg/mL (≈ 108 µM) | 12 mm | 45.1 µg/mL (≈ 121 µM)
6 | O=C(/C=C/c1cccc([N+](=O)[O-])c1)c1cc(Cl)sc1Cl | 12 mm | 18 mm | 20 mm | 18 mm | 22 mm | 16 mm | 5.97 µg/mL (≈ 18.2 µM) | 14 mm | 50 µg/mL (≈ 152 µM) | 24 mm | 50 µg/mL (≈ 152 µM)
7 | O=C(/C=C/C=C/c1ccccc1)c1cc(Cl)sc1Cl | 16 mm | 8 mm | 7 mm | 11 mm | 16 mm | 20 mm | 75 µg/mL (≈ 243 µM) | 16 mm | 55.6 µg/mL (≈ 180 µM) | 9 mm | 60 µg/mL (≈ 194 µM)
8 | O=C(O)c1cn(C2CC2)c2cc(N3CCNCC3)c(F)cc2c1=O [CIPROFLOXACIN] | – | – | 24 mm | 24 mm | – | 24 mm | – | – | – | 22 mm | –
9 | OC(Cn1cncn1)(Cn1cncn1)c1ccc(F)cc1F [FLUCONAZOLE] | 29 mm | 29 mm | – | – | – | – | 50 µg/mL (≈ 163 µM) | 29 mm | 50 µg/mL (≈ 163 µM) | – | 50 µg/mL (≈ 163 µM)
